Results as given in ChEMBL document CHEMBL1156768, “The structure-activity relationship of the antimalarial ozonide arterolane (OZ277)” (J Med Chem, 2010).
Converted amounts (≈) assume the structure as drawn. One block for each compound: values may come before it.

Experiments:
Plasmodium berghei [1] = assay: Antiplasmodial activity against Plasmodium berghei infected in NMRI mice (Mus musculus) assessed as curing of parasitaemia at 3 mg/kg, perorally daily once for 3 consecutive days measured after 30 days post-infection; assay type: functional; conditions: route oral
Summary of the method: (§1)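 P. berghei-infected NMRI mice, in groups of five, were dosed orally at 3 mg/kg on days +1, +2 and +3 postinfection. Parasitemia reduction, survival time and cure were scored.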

Plasmodium berghei [2] = assay: Antiplasmodial activity against Plasmodium berghei infected in NMRI mice (Mus musculus) assessed as mice (Mus musculus) survival days at 3 mg/kg, perorally daily once for 3 consecutive days measured after 4 days post-infection; assay type: functional; conditions: route oral; summary of the method: as §1
Plasmodium berghei [3] = assay: Antiplasmodial activity against Plasmodium berghei infected in NMRI mice (Mus musculus) assessed as reduction of parasitaemia level at 10 mg/kg, perorally administered 1 day after post-infection measured after 3 days post-infection; assay type: functional; set-up: scale not given: the % may be the effect or the level left; conditions: route oral
Summary of the method: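 Groups of five NMRI mice infected with P. berghei received a single oral dose on day 1 postinfection. Read-out was percent reduction in parasitemia on day 3 postinfection. Individual measurements differed by less than 10%.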

Plasmodium berghei [4] = assay: Antiplasmodial activity against Plasmodium berghei infected in NMRI mice (Mus musculus) assessed as reduction of parasitaemia level at 3 mg/kg, perorally daily once for 3 consecutive days measured after 4 days post-infection; assay type: functional; set-up: scale not given: the % may be the effect or the level left; conditions: route oral; summary of the method: as §1
Plasmodium falciparum [5] = assay: Antimalarial activity against chloroquine-resistant Plasmodium falciparum K1 infected in human A+ erythrocytes assessed as [3H]hypoxanthine incorporation by semiautomated micro dilution assay; assay type: functional, organism-based
Plasmodium falciparum [6] = assay: Antimalarial activity against chloroquine-sensitive Plasmodium falciparum NF54 infected in human A+ erythrocytes assessed as [3H]hypoxanthine incorporation by semi-automated micro dilution assay; assay type: functional, organism-based
[7] = Half life in Sprague-Dawley rat at 2.5 to 3.5 mg/kg, iv; assay type: ADME, organism-based; set-up: dose 2.5-3.5 mg/kg, route intravenous; conditions: in vivo
Summary of the method: (§2)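 Rats received an IV infusion over 5-10 min through a jugular cannula at 2.5-3.5 mg/kg, in DMSO/aqueous buffer or propylene glycol/ethanol/water. Oral gavage used aqueous suspensions in HPMC or CMC with 0.4% Tween 80 and 0.5% benzyl alcohol. Carotid blood was sampled, and plasma was acetonitrile-precipitated and measured by LC/MS against plasma calibration standards. Values are averages of 2-3 determinations.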

[8] = Oral bioavailability in Sprague-Dawley rat; assay type: ADME, organism-based; conditions: in vivo; summary of the method: as §2
Rattus norvegicus [9] = assay: Neurotoxicity in Sprague-Dawley rat at 300 mg/kg, po daily once for 5 days; assay type: toxicity, organism-based; set-up: dose 300 mg/kg, route oral; conditions: in vivo, 120 h
Summary of the method: (§3)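 Preliminary toxicology was run in male rats given daily oral doses for five days.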

Cytochrome P450 2C9 = Cytochrome P450 2C9 (Homo sapiens, UniProt P11712); assay: Inhibition of human CYP2C9 up to 50 uM; assay type: ADME
Chain of Cytochrome P450 2C9 (P11712 whole entry): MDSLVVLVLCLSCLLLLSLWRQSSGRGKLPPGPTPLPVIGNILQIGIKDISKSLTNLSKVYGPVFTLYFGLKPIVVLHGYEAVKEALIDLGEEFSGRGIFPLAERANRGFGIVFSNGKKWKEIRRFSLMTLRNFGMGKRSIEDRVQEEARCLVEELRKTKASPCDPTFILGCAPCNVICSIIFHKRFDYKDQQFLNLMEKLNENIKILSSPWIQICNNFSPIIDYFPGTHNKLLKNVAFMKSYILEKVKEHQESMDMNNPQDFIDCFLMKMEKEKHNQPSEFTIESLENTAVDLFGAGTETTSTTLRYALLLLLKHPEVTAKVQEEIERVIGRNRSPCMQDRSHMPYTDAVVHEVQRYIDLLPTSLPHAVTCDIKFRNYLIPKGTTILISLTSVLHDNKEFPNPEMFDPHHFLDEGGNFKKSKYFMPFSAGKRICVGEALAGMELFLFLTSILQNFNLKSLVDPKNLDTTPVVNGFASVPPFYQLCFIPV

[10] = Volume of distribution in Sprague-Dawley rat at 2.5 to 3.5 mg/kg, iv; assay type: ADME, organism-based; set-up: dose 2.5-3.5 mg/kg, route intravenous; conditions: in vivo; summary of the method: as §2
[11] = Blood clearance in Sprague-Dawley rat at 2.5 to 3.5 mg/kg, iv; assay type: ADME, organism-based; set-up: dose 2.5-3.5 mg/kg, route intravenous; conditions: whole blood; summary of the method: as §2
Rattus norvegicus [12] = assay: Lymphatic organ toxicity in Sprague-Dawley rat at 300 mg/kg, po daily once for 5 days; assay type: organism-based; set-up: dose 300 mg/kg, route oral; conditions: in vivo, 120 h; summary of the method: as §3
Cytochrome P450 2D6 = Cytochrome P450 2D6 (Homo sapiens, UniProt P10635); assay: Inhibition of human CYP2D6 up to 50 uM; assay type: ADME
Chain of Cytochrome P450 2D6 (P10635 whole entry): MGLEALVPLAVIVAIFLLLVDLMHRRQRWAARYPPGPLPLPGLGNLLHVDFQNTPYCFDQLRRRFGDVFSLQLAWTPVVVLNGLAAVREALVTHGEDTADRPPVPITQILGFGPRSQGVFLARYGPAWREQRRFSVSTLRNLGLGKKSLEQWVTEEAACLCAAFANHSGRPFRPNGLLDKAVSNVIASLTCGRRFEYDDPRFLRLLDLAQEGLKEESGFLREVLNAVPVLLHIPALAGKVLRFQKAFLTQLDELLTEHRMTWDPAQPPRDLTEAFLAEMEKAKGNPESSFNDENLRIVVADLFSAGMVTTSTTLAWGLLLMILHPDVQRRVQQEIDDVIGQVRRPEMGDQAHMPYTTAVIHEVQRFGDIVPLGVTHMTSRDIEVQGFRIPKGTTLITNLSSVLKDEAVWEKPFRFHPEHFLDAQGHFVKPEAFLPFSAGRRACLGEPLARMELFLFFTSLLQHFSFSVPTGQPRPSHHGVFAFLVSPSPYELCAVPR

Rattus norvegicus [13] = assay: Liver toxicity in Sprague-Dawley rat at 300 mg/kg, po daily once for 5 days; assay type: organism-based; set-up: dose 300 mg/kg, route oral; conditions: in vivo, 120 h; summary of the method: as §3
[14] = Plasma clearance in Sprague-Dawley rat at 2.5 to 3.5 mg/kg, iv; assay type: ADME, organism-based; set-up: dose 2.5-3.5 mg/kg, route intravenous; summary of the method: as §2
Cytochrome P450 3A4 = Cytochrome P450 3A4 (Homo sapiens, UniProt P08684); assay: Inhibition of human CYP3A4 up to 50 uM; assay type: ADME
Chain of Cytochrome P450 3A4 (P08684 whole entry): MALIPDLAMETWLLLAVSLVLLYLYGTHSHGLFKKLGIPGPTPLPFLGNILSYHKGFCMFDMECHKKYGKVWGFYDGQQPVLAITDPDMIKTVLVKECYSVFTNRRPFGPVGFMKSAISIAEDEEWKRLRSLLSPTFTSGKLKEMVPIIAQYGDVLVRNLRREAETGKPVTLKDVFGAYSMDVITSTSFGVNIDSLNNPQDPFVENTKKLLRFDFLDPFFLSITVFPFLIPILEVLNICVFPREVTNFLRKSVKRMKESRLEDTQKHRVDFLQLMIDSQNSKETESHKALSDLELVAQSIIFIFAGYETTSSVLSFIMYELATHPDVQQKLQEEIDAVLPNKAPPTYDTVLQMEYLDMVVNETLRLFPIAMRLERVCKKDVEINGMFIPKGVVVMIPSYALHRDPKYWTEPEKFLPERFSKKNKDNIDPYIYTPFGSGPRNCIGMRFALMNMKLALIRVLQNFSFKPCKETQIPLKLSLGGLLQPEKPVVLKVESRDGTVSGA

Rattus norvegicus [15] = assay: Renal toxicity in Sprague-Dawley rat at 300 mg/kg, po daily once for 5 days; assay type: organism-based; set-up: dose 300 mg/kg, route oral; conditions: in vivo, 120 h; summary of the method: as §3
[16] = Partition coefficient, log D in octanol/buffer at pH 7.4 by chromatographic method; assay type: physicochemical

Compound: Cc1ccc(S(=O)(=O)O)cc1.N[C@H]1CC[C@H](NC(=O)C[C@H]2CC[C@]3(CC2)OO[C@]2(O3)C3CC4CC(C3)CC2C4)CC1
- Activity (Plasmodium berghei [1]): 0%
- Survival (Plasmodium berghei [2]): 22 days
- Activity (Plasmodium berghei [3]): >99.9%
- Activity (Plasmodium berghei [4]): >99.9%

Compound: O=C(O)C1CCN(C(=O)C[C@H]2CC[C@]3(CC2)OO[C@]2(O3)C3CC4CC(C3)CC2C4)CC1
- IC50 (Plasmodium falciparum [5]): 19 ng/mL (≈ 43.8 nM)
- IC50 (Plasmodium falciparum [6]): 27 ng/mL (≈ 62.3 nM)

Compound: O=C(C[C@H]1CC[C@]2(CC1)OO[C@]1(O2)C2CC3CC(C2)CC1C3)NO
- IC50 (Plasmodium falciparum [5]): 1.4 ng/mL (≈ 4.15 nM)
- IC50 (Plasmodium falciparum [6]): 2 ng/mL (≈ 5.93 nM)
- Activity (Plasmodium berghei [3]): 97%

Compound: O=C1CN(C(=O)C[C@H]2CC[C@]3(CC2)OO[C@]2(O3)C3CC4CC(C3)CC2C4)CCN1
- IC50 (Plasmodium falciparum [5]): 0.6 ng/mL (≈ 1.48 nM)
- IC50 (Plasmodium falciparum [6]): 0.89 ng/mL (≈ 2.2 nM)
- Activity (Plasmodium berghei [3]): 99.2%

Compound: O=C(C[C@H]1CC[C@]2(CC1)OO[C@]1(O2)C2CC3CC(C2)CC1C3)N1CCS(=O)(=O)CC1
- Activity (Plasmodium berghei [3]): <40%

Compound: Cc1ccc(S(=O)(=O)O)cc1.NC1CCN(C(=O)C[C@H]2CC[C@]3(CC2)OO[C@]2(O3)C3CC4CC(C3)CC2C4)CC1
- half-life [7]: 1.38 h
- bioavailability [8]: 78%
- Activity (Rattus norvegicus [9]): Non-toxic
- Activity (Cytochrome P450 2C9): Not Active
- Vd [10]: 19 L/kg
- IC50 (Plasmodium falciparum [6]): 0.39 ng/mL
- clearance [11]: 39.1 mL/min/kg
- Activity (Rattus norvegicus [12]): Non-toxic
- Activity (Plasmodium berghei [1]): 60%
- Activity (Cytochrome P450 2D6): Not Active
- Activity (Rattus norvegicus [13]): Non-toxic
- clearance [14]: 157 mL/min/kg
- Activity (Cytochrome P450 3A4): Not Active
- Survival (Plasmodium berghei [2]): 27 days
- Activity (Plasmodium berghei [3]): >99.9%
- Activity (Rattus norvegicus [15]): Non-toxic
- Activity (Plasmodium berghei [4]): >99.9%

Compound: CC(C)(N)CNC(=O)[C@H]1CC[C@]2(CC1)OO[C@]1(O2)C2CC3CC(C2)CC1C3.Cc1ccc(S(=O)(=O)O)cc1
- IC50 (Plasmodium falciparum [5]): 0.66 ng/mL
- IC50 (Plasmodium falciparum [6]): 0.25 ng/mL
- Activity (Plasmodium berghei [3]): 96%

Compound: O=C(C[C@H]1CC[C@]2(CC1)OO[C@]1(O2)C2CC3CC(C2)CC1C3)N1CCCCC1
- IC50 (Plasmodium falciparum [5]): 1.6 ng/mL (≈ 4.11 nM)
- IC50 (Plasmodium falciparum [6]): 1.6 ng/mL (≈ 4.11 nM)

Compound: O=C(C[C@H]1CC[C@]2(CC1)OO[C@]1(O2)C2CC3CC(C2)CC1C3)N1CCC(O)CC1
- half-life [7]: 11 h
- bioavailability [8]: 5%
- Vd [10]: 36 L/kg
- IC50 (Plasmodium falciparum [5]): 0.49 ng/mL (≈ 1.21 nM)
- IC50 (Plasmodium falciparum [6]): 0.76 ng/mL (≈ 1.87 nM)
- clearance [14]: 37 mL/min/kg
- Activity (Plasmodium berghei [3]): 99.7%

Compound: O=C(C[C@H]1CC[C@]2(CC1)OO[C@]1(O2)C2CC3CC(C2)CC1C3)N1CCOCC1
- IC50 (Plasmodium falciparum [5]): 1.7 ng/mL (≈ 4.34 nM)
- IC50 (Plasmodium falciparum [6]): 3 ng/mL (≈ 7.66 nM)
- Activity (Plasmodium berghei [3]): 99.8%

Compound: NC(=O)C[C@H]1CC[C@]2(CC1)OO[C@]1(O2)C2CC3CC(C2)CC1C3
- IC50 (Plasmodium falciparum [5]): 0.91 ng/mL (≈ 2.83 nM)
- IC50 (Plasmodium falciparum [6]): 1.1 ng/mL (≈ 3.42 nM)
- Activity (Plasmodium berghei [3]): 97%

Compound: Cc1ccc(S(=O)(=O)O)cc1.NCCCNC(=O)C[C@H]1CC[C@]2(CC1)OO[C@]1(O2)C2CC3CC(C2)CC1C3
- IC50 (Plasmodium falciparum [5]): 3.5 ng/mL
- IC50 (Plasmodium falciparum [6]): 2.3 ng/mL
- Activity (Plasmodium berghei [3]): 99.9%

- Vd [10]: 3 L/kg
- clearance [14]: 72 mL/min/kg
Compound: C[C@H]1[C@@H](O)O[C@@H]2O[C@@]3(C)CC[C@H]4[C@H](C)CC[C@@H]1[C@@]24OO3 [ARTENIMOL]

Compound: CC(C)(N)CNC(=O)C[C@H]1CC[C@]2(CC1)OO[C@]1(O2)C2CC3CC(C2)CC1C3.Cc1ccc(S(=O)(=O)O)cc1 [ARTEROLANE]
- half-life [7]: 1.27 h
- chromatographic logD [16]: 2.9
- bioavailability [8]: 26%
- Activity (Rattus norvegicus [9]): Non-toxic
- Activity (Cytochrome P450 2C9): Not Active
- Vd [10]: 16 L/kg
- IC50 (Plasmodium falciparum [5]): 1 ng/mL
- IC50 (Plasmodium falciparum [6]): 0.91 ng/mL
- clearance [11]: 62 mL/min/kg
- Activity (Rattus norvegicus [12]): Non-toxic
- Activity (Plasmodium berghei [1]): 0%
- Activity (Cytochrome P450 2D6): Not Active
- Activity (Rattus norvegicus [13]): Non-toxic
- clearance [14]: 141 mL/min/kg
- Activity (Cytochrome P450 3A4): Not Active
- Survival (Plasmodium berghei [2]): 11.4 days
- Activity (Plasmodium berghei [3]): 99.9%
- Activity (Rattus norvegicus [15]): Non-toxic
- Activity (Plasmodium berghei [4]): >99.9%

Compound: C[C@H]1[C@H](OC(=O)CCC(=O)O)O[C@@H]2O[C@@]3(C)CC[C@H]4[C@H](C)CC[C@@H]1[C@@]24OO3 [ARTESUNATE]
- Activity (Rattus norvegicus [9]): Non-toxic
- Activity (Rattus norvegicus [12]): Non-toxic
- Activity (Rattus norvegicus [13]): Non-toxic
- Survival (Plasmodium berghei [2]): 9.2 days
- Activity (Rattus norvegicus [15]): Non-toxic
- Activity (Plasmodium berghei [4]): 70%

Compound: CCN(CC)CCCC(C)Nc1ccnc2cc(Cl)ccc12 (stereo unspecified) [CHLOROQUINE]
- Survival (Plasmodium berghei [2]): 9.4 days

Compound: OC(c1cc(C(F)(F)F)nc2c(C(F)(F)F)cccc12)C1CCCCN1 (stereo unspecified) [MEFLOQUINE]
- Survival (Plasmodium berghei [2]): 15.8 days
- Activity (Plasmodium berghei [4]): 99%
